Assay outcomes (PubChem BioAssay)
EBV gp42 inh – inhibitors of Epstein-Barr virus glycoprotein 42 | Q1HVG2 | Fluorescence polarization binding assay, mP read-out | inhibition, % (tested at 21.74 µM) | actives 0.42% (n = 220,000) | AID 1085; in the data active = inhibition above about 50%
Target sequence (Q1HVG2 whole entry, looked up): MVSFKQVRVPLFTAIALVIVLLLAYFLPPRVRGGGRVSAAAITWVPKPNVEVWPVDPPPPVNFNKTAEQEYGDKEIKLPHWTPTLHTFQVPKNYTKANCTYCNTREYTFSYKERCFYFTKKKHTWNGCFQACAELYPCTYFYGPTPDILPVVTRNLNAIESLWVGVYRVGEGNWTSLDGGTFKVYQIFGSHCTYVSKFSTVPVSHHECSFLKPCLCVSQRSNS
GLD-1 RNA inh – GLD-1-TGE RNA interaction inhibition (C. elegans); Q17339; purified GLD-1 + fluorescein TGE RNA, fluorescence polarization; actives 0.44% (n = 320,000); AID 2280; inhibition, % at 5.96 µM;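 active = percent inhibition above a per-plate cutoff, the plate mean of test compounds plus 3 SD, cut at about 30% in these data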
MEX-5 binding – C. elegans MEX-5 TCR-2 RNA binding activity; Q9XUB2; AID 1832; MEX-5/FITC-TCR2 RNA binding, fluorescence polarization; hits give low values; activity score (negative = inhibition of binding), % at 10 µM; actives 0.38% (n = 300,000);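 active = inhibition past about -25% in most replicates, and total fluorescence under double the plate's negative control median, limit read from the data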
IMP-1 inh – inhibitors of Pseudomonas aeruginosa IMP-1 metallo-beta-lactamase; purified IMP-1, nitrocefin hydrolysis, epi-absorbance fluorescence; inhibition, % at 5.6 µM; actives 0.45% (n = 290,000); AID 1556;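 active = inhibition above the mean plus 3 SD of all compounds in the same screening run, cut at about 4.5% in these data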
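System: purified IMP-1; amount: IMP-1 0.2 nM before substrate addition; compound: single dose, 5.6 µM; times: 25 °C, 15 min preincubation, 25 min reaction; signal: Epi-absorbance via hydrolysed-nitrocefin quenching of white-plate fluorescence, 480/530 nm, EDTA stop; benchmarks: DMSO with and without IMP-1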
VIM-2 inhibitor – inhibitors of Pseudomonas aeruginosa VIM-2 metallo-beta-lactamase; purified VIM-2, nitrocefin hydrolysis, epi-absorbance fluorescence; inhibition, % at 5.6 µM; actives 0.89% (n = 290,000);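 active = inhibition above the mean of all tested compounds plus 3 SD, cutoff set per screening run, cut at about 7.5% in these data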;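 note: red hydrolysis product quenches plate fluorescence so inhibitors raise well fluorescence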
Bcl-xL primary – blocks human Bcl-xL binding to Bim BH3 peptide. GST-Bcl-xL / FITC-Bim BH3 peptide fluorescence polarization. actives 0.7% (n = 320,000). inhibition, % at 10.9 µM. Q07817;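 active = inhibition above the mean of all tested compounds plus 3 SD, cutoff set per campaign, cut at about 30% in these data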;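 note: inhibitors lower millipolarization by displacing the labeled peptide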
Target sequence (Q07817 whole entry, looked up): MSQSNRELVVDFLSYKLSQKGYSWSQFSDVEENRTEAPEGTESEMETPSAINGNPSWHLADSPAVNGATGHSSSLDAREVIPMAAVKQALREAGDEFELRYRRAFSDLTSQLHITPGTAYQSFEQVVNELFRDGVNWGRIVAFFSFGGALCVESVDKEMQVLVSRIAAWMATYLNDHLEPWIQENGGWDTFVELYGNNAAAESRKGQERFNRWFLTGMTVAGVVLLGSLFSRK
Of the large screens only hits and unclear results are named; the others gave an inactive call. Compounds with a hit are over-represented: about 2.2% of the library has one in this group of screens.

O=C(Nc1ccccc1C(=O)Nc1ccc(Cl)cc1)c1cccnc1	none (no result: EBV gp42 inh)
Cc1cccn2c(=O)c3cc(C(N)=S)c(=N)n(CCCN4CCOCC4)c3nc12	Bcl-xL primary 32.5
CC(O)c1nc2ccccc2n1CCOc1ccccc1 (stereo not drawn)	none
COc1cc(Br)c(CC(=O)NC2CC2)cc1OC	none (no result: EBV gp42 inh)
Cc1ccc2oc(=O)c(/C=C(\O)c3cccs3)nc2c1	MEX-5 binding -44.8
C/C(=N\Nc1ccc(Cl)c(C(=O)O)c1)c1cccs1	none
O=C(N=Nc1c(O)[nH]c2ccc([N+](=O)[O-])cc12)c1cc(-c2ccccc2Cl)nc2ccccc12	EBV gp42 inh 73
CCCCCn1c(N)c(-c2nc3ccccc3s2)c2c([N+](=O)[O-])nn(C)c(=O)c21	IMP-1 inh 6.9
COc1cc(/C=C2\CCC/C(=C\c3ccc(O)c(OC)c3)C2=O)ccc1O	VIM-2 inhibitor 11.3 (no result: EBV gp42 inh)
Cc1ccc(C(C(=O)NCc2ccc(F)cc2)N(Cc2ccco2)C(=O)c2snc(C(N)=O)c2N)o1 (stereo not drawn)	none (no result: EBV gp42 inh)
Cn1c(/N=C/c2c(O)ccc3ccccc23)nc2ccccc21	EBV gp42 inh 157.3, Bcl-xL primary 35.7 (no result: MEX-5 binding)
Nc1ccc(C(=O)Nc2cccc3ncccc23)cc1	none (no result: EBV gp42 inh)
O=C1c2cccc3c(N4CCCCC4)ccc(c23)C(=O)N1c1ccccc1O	MEX-5 binding -55.7, Bcl-xL primary 35.4
COc1ccc(C(O)(CC(C)C)C(CN2CCOCC2)c2ccccc2)cc1 (stereo not drawn)	Bcl-xL primary 47.0 (no result: EBV gp42 inh)
Cc1ccc(O)c(CNc2nccs2)c1	none (no result: EBV gp42 inh)
N#Cc1c(OCC(=O)c2ccccc2)nc2c(c1-c1ccco1)CCc1ccccc1-2	Bcl-xL primary 34
CC1=C(C#N)C(/C=N/OCc2ccc(Cl)cc2)CC(=O)N1 (stereo not drawn)	VIM-2 inhibitor 8.8
CCC(Oc1ccccc1)C(=O)Nc1ccccn1 (stereo not drawn)	MEX-5 binding -35
O=C(C1=C(O)C(=O)N(CCc2ccccc2)C1c1ccncc1)c1cc2ccccc2o1 (stereo not drawn)	none
CCOC(=O)c1ccc(N2CN(C3CCCCC3)CNC2=S)cc1	IMP-1 inh 7.2
O=C(O)C1C2CCC(CC2)C1C(=O)N1CCN(Cc2ccc(F)cc2)CC1 (stereo not drawn)	IMP-1 inh 15 (no result: EBV gp42 inh)
S=C(NCc1ccccn1)Nc1cccc(Cl)c1	none
CCc1cc(=O)oc2cc(OC(=O)CN3C(=O)NC4(CCCC4)C3=O)ccc12	none (no result: EBV gp42 inh)
CCCCCC(=O)Nc1nc(C)c(-c2csc(Nc3cc(Cl)ccc3C)n2)s1	IMP-1 inh 11.6
Cc1[nH][nH]c(=O)c1C(c1ccc(-c2ccccc2C(=O)O)o1)c1c(C)[nH][nH]c1=O	MEX-5 binding -35.0
CCOc1ccc(/C=c2\sc3nc(-c4ccco4)nn3c2=O)cc1OCC	MEX-5 binding -30.5
Cc1[nH][nH]c(=O)c1C(c1ccc(-c2cccc(C(=O)O)c2)o1)c1c(C)[nH][nH]c1=O	MEX-5 binding -51.9
COc1ccc(CCNC(=O)CCNS(=O)(=O)c2cccc(Cl)c2)cc1OC	none
CC(=O)N1CCN(CC(=O)NC(=O)Nc2ccc3c(c2)OCCO3)CC1	none (no result: EBV gp42 inh, IMP-1 inh, VIM-2 inhibitor)
Cc1cc(C)cc(OCC(=O)OCC(=O)c2cc(C)n(C3CC3)c2C)c1	none (no result: EBV gp42 inh)
O=C(COC(=O)COc1ccccc1)NCc1ccc2c(c1)OCO2	none (no result: EBV gp42 inh, MEX-5 binding, IMP-1 inh, VIM-2 inhibitor, Bcl-xL primary)
O=C(NCCS(=O)(=O)N1CCN(c2ccccc2F)CC1)c1cc(=O)c2ccccc2o1	none (no result: EBV gp42 inh)
Cc1cccc(S(=O)(=O)C(C#N)c2nc3ccccc3nc2N2CCCC2)c1 (stereo not drawn)	EBV gp42 inh 91.6
CC(NC(=O)COC(=O)c1cc(=O)c2ccccc2o1)c1ccccc1 (stereo not drawn)	none (no result: EBV gp42 inh, MEX-5 binding, IMP-1 inh, VIM-2 inhibitor, Bcl-xL primary)
O=c1c(Cl)c(O)c2cccc3c4ccccc4n1c23	VIM-2 inhibitor 9.4
COc1ccc(/C=C2\N=C(c3ccccc3)N(c3ccc(C(=O)O)cc3)C2=O)cc1OC	none
CCn1c(=NC(=O)CN2C(=O)CCC2=O)sc2c(OC)ccc(OC)c21	IMP-1 inh 4.6
O=C(NC1CCCCCCC1)c1ccc(Br)cc1	Bcl-xL primary 68 (no result: EBV gp42 inh, IMP-1 inh, VIM-2 inhibitor)
COCCCn1c(=N)c(C(N)=S)cc2c(=O)n3cccc(C)c3nc21	Bcl-xL primary 33.7 (no result: EBV gp42 inh, IMP-1 inh, VIM-2 inhibitor)
COc1ccc(Cl)cc1C(=O)n1cnc2ccccc21	none (no result: EBV gp42 inh)
Cc1ccc(S(N)(=O)=O)cc1NC(=O)c1ccc2c3c(cccc13)CC2	none (no result: EBV gp42 inh)
O=C(Cc1ccccc1)NCC(=O)N1CCN(c2ccccc2)CC1	none (no result: EBV gp42 inh)
COc1cccc(NC(=O)COc2ccc(C(=S)N3CCN(C)CC3)cc2OC)c1	VIM-2 inhibitor 8.3 (no result: EBV gp42 inh)
Cc1cccc(C(=O)Nc2ccc(C(=O)N/N=C/c3ccco3)cc2)c1	none (no result: EBV gp42 inh, IMP-1 inh, VIM-2 inhibitor)
O=c1c2ccccc2ncn1-c1cccc(Br)c1	none (no result: EBV gp42 inh)
NNc1nc2cc3c(cc2s1)OCCO3	none (no result: EBV gp42 inh)
O=C(Oc1ccc(C(=S)N2CCCCC2)cc1)c1ccccc1	none
Cc1cc(C)c2c(n1)sc1c(N3CCN(CCO)CC3)ncnc12	VIM-2 inhibitor 11.8
Cc1ccc(-c2cc(C(=O)NC3=NCCS3)c3ccccc3n2)cc1C	Bcl-xL primary 90.0
CN(c1ccccc1)S(=O)(=O)c1cccc(NC(=O)CN2CCCc3ccccc32)c1	none
Cc1c(OC(C)C(=O)N2C[C@H]3C[C@@H](C2)c2cccc(=O)n2C3)ccc2c3c(c(=O)oc12)CCCC3 (stereo partly drawn)	none (no result: EBV gp42 inh)
COc1ccc2nc(SCC(=O)Nc3nonc3C)[nH]c2c1	MEX-5 binding -32.0
CCc1cccc(OCC(=O)N(C)CC(=O)Nc2cccc(F)c2)c1	none (no result: EBV gp42 inh, IMP-1 inh, VIM-2 inhibitor)
O=C(O)c1ccc2cccnc2c1O	VIM-2 inhibitor 10
CN(C)c1ccc(-c2nnc(-c3ccc(S(=O)(=O)C(F)F)cc3)o2)cc1	MEX-5 binding -34
COc1ccc(C(C#N)N2CCC(c3ccccc3)=N2)cc1 (stereo not drawn)	none (no result: EBV gp42 inh)
COCCNC(=O)c1cc2c(=O)n3cccc(C)c3nc2n(Cc2ccncc2)c1=N	none
CCCCn1c(CCn2nc(C)c(Br)c2C)n[nH]c1=S	VIM-2 inhibitor 8.1
Cn1c(N)nc2nc(CCc3ccccc3)c(=O)[nH]c2c1=O	IMP-1 inh 5.2, Bcl-xL primary 40.1 (no result: EBV gp42 inh)
Cc1ccc2oc(=O)c(/C=C(\O)CC(C)C)nc2c1	MEX-5 binding inconclusive
O=C(Cc1cccs1)N/N=C/C(Cl)=C/c1ccccc1	none
OCCN1CCN(C(=S)Nc2ccccc2)CC1	none
CCOc1ccc(NC(=O)c2cc([N+](=O)[O-])ccc2N2CCOCC2)cc1	none (no result: EBV gp42 inh, IMP-1 inh, VIM-2 inhibitor)
